Columns and labels:
[1] = Stability in intestinal S9 fraction; format: in vitro ADME; settings: rat
How it was run: (§1)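 Test compound added to intestinal S9 fraction of each species to start the reaction. Incubated in a shaking water bath at 37 °C, with samples taken at sequential timepoints. Samples quenched with ice-cold acetonitrile and analysed by LC-MS/MS. Half-life calculated from the rate of parent compound depletion.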

[2] = 2 weeks GLP rat toxicology study with toxicokinetics; format: in vivo; settings: both, Wistar; for AUC(0-t): AUC0-8, rat
How it was run: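 Male and female Wistar rats were about 7–8 weeks old at receipt and 9–10 weeks old at the start of dosing. They were dosed for 2 weeks at 50, 250 and 1000 mg/kg/day, with toxicokinetic plasma sampling.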

[3] = In vivo pharmacokinetic analysis; design: species or system rat; settings: portal vein cannulated rats, oral
[4] = test system: C. parvum; test: Neonatal calf efficacy study; format: in vivo, neonatal calves
How it was run: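 Infected neonatal calves received test compound orally by dosing syringe every 12 h for 7 days at 10 mg/kg birth weight, at least 2 h after feeding. Controls were vehicle-treated calves. The negative-control calf was sham-challenged so staff stayed blinded during dosing, clinical scoring of faecal consistency and faecal qPCR for oocysts.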

[5] = Cytotoxicity assay; format: cell-based, human; settings: human, HepG2 cells (ATCC CRL-10741), HepG2 CC50, 96 h
[6] = Neonatal calf pharmacokinetics; format: in vivo; settings: bovine, plasma, po, 10 mg/kg
How it was run: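 Calves were dosed orally at 10 mg/kg birth weight every 12 h, at least 2 h after feeding. On day 1, blood was drawn before dosing and at several timepoints up to 12 h.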

[7] = test system: C. parvum; test: DNA synthesis; format: cell-based, Cryptosporidium parvum; settings: compound at 3 h post infection, EdU at 9 h
How it was run: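 HCT-8 cells were seeded at 5,000–25,000 per well on fibronectin-coated glass-bottom plates to reach 90–100% confluence, then infected with triggered oocysts. After 3 h at 37 °C, test compound or controls were added (DMSO neutral, cladosporin active) and incubation continued to about 9 h post infection. EdU was detected, vacuoles stained with VVL and nuclei with Hoechst, and wells imaged with a 40x objective.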

[8] = test system: C. parvum; test: Time-kill assay, nanoluciferase-expressing C. parvum; format: cell-based, Cryptosporidium parvum
[9] = test system: C. parvum; test: Washout assay, nanoluciferase-expressing C. parvum; format: cell-based, Cryptosporidium parvum; settings: exposure 2–6 h post infection
How it was run: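 HCT-8 cells were grown to ~90% confluence, then infected with 400 nanoluciferase-expressing oocysts per well. Before infection, oocysts were primed for excystation with 10 mM HCl in water (10 min, 37 °C), then 2 mM sodium taurocholate in DPBS with Ca/Mg (10 min, 16 °C). Luminescence was read over time. RLU taken soon after infection served as day 0 and was used to normalize each timepoint.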

[10] = Plasma stability; format: in vitro ADME; settings: dog
How it was run: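 Test compound was added to plasma and incubated at 37 °C in a shaking water bath, with samples taken at sequential timepoints. Samples were quenched with ice-cold acetonitrile and analysed by LC-MS/MS, and half-life was calculated from the depletion rate.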

[11] = Stability in intestinal S9 fraction; format: in vitro ADME; settings: dog
How it was run: as §1

[12] = In vivo pharmacokinetic analysis; design: species or system mouse
How it was run: (§2)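 Animals were male C57BL/6 mice (8–10 weeks), Wistar rats (8–10 weeks) and beagle dogs (12–14 weeks). Each received oral and i.v. doses, with plasma sampling for PK parameters.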

[13] = In vivo pharmacokinetics, all tested preclinical species; settings: male, mouse, rat, dog, plasma, po
How it was run: as §2

[14] = test system: MDR-transfected MDCK cells; test: MDCK MDR1 permeability and efflux; format: in vitro ADME; settings: MDCK MDR1, basolateral to apical
[15] = Lipophilicity; format: physicochemical
[16] = 2 weeks GLP dog toxicology study with toxicokinetics; format: in vivo; settings: for AUC(0-t): AUC0-8, dog
[17] = test system: human PXR; test: PXR reporter gene assay; format: in vitro ADME
How it was run: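 CYP3A4 transactivation was measured in the human hepatoma line DPX-2, which overexpresses human PXR and carries a CYP3A4 promoter-luciferase reporter.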

[18] = Hepatocytes metabolic stability; format: in vitro ADME; settings: rat
How it was run: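 Test compound was incubated with liver microsomes or hepatocytes of each species, and parent depletion was quantified by LC-MS/MS. From this, in vitro half-life and intrinsic clearance were derived, along with predicted metabolic clearance and hepatic extraction ratio.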

[19] = Plasma protein binding; format: in vitro ADME; settings: rat
[20] = test system: TK6 cells; test: In vitro micronucleus test in TK6 cells; format: cell-based
[21] = plasma, po, 1000 mg/kg/day, EDI048 1000 mg/kg/day, day 1
[22] = plasma, po, 1000 mg/kg/day, EDI048 1000 mg/kg/day, day 14
[23] = male, C57BL/6, mouse, plasma, iv, 1 mg/kg
[24] = male, C57BL/6, mouse, plasma, po, 10 mg/kg

CNC(=O)c1ccc(-c2cnn3ccc(C(=O)N(C)c4ccc(Cl)c(C(=O)OC)c4)cc23)cc1 [EDI048, methyl 2-chloro-5-(N-methyl-3-(4-(methylcarbamoyl)phenyl)pyrazolo[1,5-a]pyridine-5-carboxamido)benzoate]
half-life [1]: > 240 min
NOAEL at 14 days ([2]; in vivo, po): 1000 mg/kg/day
Tmax ([2]; plasma, oral, rat toxicity study): 30 min
AUC(0-t) [2, 21]: 11.1 ng·h/mL
AUC(0-t) [2, 22]: 18.6 ng·h/mL
Cmax ([2]; plasma, po, 1000 mg/kg/day, Cmax, EDI048 1000 mg/kg/day, day 14): 4.13 ng/mL
Tmax [2, 21]: 30 min
Tmax [2, 22]: 30 min
portal vein concentration relative to systemic levels [3]: ~ 40 fold
tolerability in calves ([4]; 10 mg kg^−1 every 12 h, 7 days): tolerated the full 7 day course of EDI048 treatment without compound-related abnormalities
faecal consistency vs vehicle-treated calves ([4]; P < 0.0001): improved faecal consistency
faecal oocyst shedding vs vehicle-treated calves ([4]; P = 0.0062): shed significantly fewer oocysts
emergence of resistance during treatment ([4]; calf model): resistance did not emerge
time to signs of resolution of diarrhea ([4]; post treatment): ≤ 48 h
recrudescence after cessation of treatment ([4]; up to 7 days): No recrudescence of infection
CC50 at 96 h [5]: 28.1 µM
Tmax ([6]; infected calves with diarrhea): 720 min
Tmax ([6]; uninfected healthy calves): 120 min
DNA synthesis (EdU incorporation) [7]: does not affect DNA synthesis
concentration achieving maximum rate of parasite elimination [8]: ≥ 27 nM
washout: effect of 4 h exposure on parasite growth [9]: does not affect parasite growth
Plasma T1/2 [10]: > 120 min
half-life ([10]; Plasma T1/2, dog plasma): > 240 min
half-life [11]: > 240 min
AUC [12, 23]: 0.668 µM·h
Vd [12, 23]: 1.05 L/kg
clearance [12, 23]: 66.7 mL/min/kg
half-life [12, 23]: 25.8 min
AUC [12, 24]: 0.0204 µM·h
Cmax [12, 24]: 8.4 nM
Tmax [12, 24]: 60 min
bioavailability [12, 24]: 0.4%
Cmax ([12]; mouse, oral 1 mg/kg): <LLOQ
Cmax ([12]; mouse, oral 3 mg/kg): <LLOQ
bioavailability [13]: 0.4 to 5.6%
Permeability B–A [14]: 7.92 / 12.9 / 1.62 ×10^−6 cm s^−1
logD [15]: 2.7
logP [15]: 3.65
NOAEL at 14 days ([16]; both, beagle, dog, in vivo, po): 1000 mg/kg/day
Tmax ([16]; both, beagle, dog, plasma, oral, dog toxicity study): ≤ 75 min
AUC(0-t) ([16]; both, beagle, dog, plasma, po, 1000 mg/kg/day, EDI048 1000 mg/kg/day, day 1): 459 ng·h/mL
AUC(0-t) ([16]; both, beagle, dog, plasma, po, 1000 mg/kg/day, EDI048 1000 mg/kg/day, day 14): 634 ng·h/mL
Cmax ([16]; both, beagle, dog, plasma, po, 1000 mg/kg/day, Cmax, dog, EDI048 1000 mg/kg/day, day 14): 169 ng/mL
Tmax ([16]; both, beagle, dog, plasma, po, 1000 mg/kg/day, dog, EDI048 1000 mg/kg/day, day 1): 57 min
Tmax ([16]; both, beagle, dog, plasma, po, 1000 mg/kg/day, dog, EDI048 1000 mg/kg/day, day 14): 45 min
cardiovascular findings in dogs ([16]; up to 1000 mg/kg/day): no EDI048-related cardiovascular findings
induction of human pregnane X receptor [17]: did not induce human pregnane X receptor

CN(C(=O)c1ccn2ncc(-c3ccc(C(N)=O)cc3)c2c1)c1ccc(C#N)cn1 [KDU731, 3–(4-carbamoylphenyl)-N-(5-cyanopyridin-2-yl)-N-methylpyrazolo [1,5-a]pyridine-5-carboxamide, reference compound]
Hepatocytes ER [18]: 36%
hepatocyte CLint ([18]; hepatocytes): 6.9 µL/min/1e6 cells
% Plasma protein binding [19]: 87.7%
In vitro TK6 Micronucleus (MN) test [20]: Negative

From publication PMC11522000 (Nature Microbiology, 2024)
